LANA-H2B inh = blocks KSHV LANA binding to histone H2A/H2B; Q9QR71; cell-free LANA-H2A/H2B peptide, fluorescence polarization; inhibition, % (concentration not given with the values); 0.6% of 320,000 active; in the data active = inhibition mostly above about 10%, no sharp cut-off; inactive = mostly below about 6.7%
Runt-CBFb FRET = Runt domain-CBFb interaction inhibition. Cerulean-Runt/Venus-CBFb FRET ratio 530/480, 1 h. inhibition, % at 20 µM. AID 1496. 0.46% of 220,000 active. Q01196+Q13951;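 active = inhibition over about 50% at 20 µM in the single-dose screen, limit read from the data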;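 also: 0% = DMSO wells and 100% = excess unlabeled CBFb competitor control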
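Reagent – Venus-CBFb binding partner, 100 nM · Assay system – Cerulean-tagged RUNX1 Runt domain (FRET donor) fusion protein · Input – 100 nM per protein · Incubation – two 1 h room-temperature incubations shielded from light · Measured by – FRET fluorescence · Medium – Tris buffer pH 7.5 with salts and BSA · Benchmarks – unlabeled CBFb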
Runt-SMMHC FRET = blocks binding of human RUNX1 Runt domain to CBFb-SMMHC. Q01196+Q13951. Cerulean-Runt/Venus-CBFb-SMMHC FRET ratio 530/480, 1 h. inhibition, % at 20 µM. 0.74% of 220,000 active. AID 1434;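 active = mean inhibition across duplicate retests at 20 µM reaching about 50%, limit read from the data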;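 also: 0% = DMSO wells and 100% = wells with excess untagged CBFb-SMMHC; inhibitors lower the FRET ratio by blocking Runt binding to CBFb-SMMHC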
RanGTP-Imp inh = inhibitors of RanGTP-importin-beta interaction, primary screen, biochemical, FRET, CFP-Ran, YFP-importin-beta, homogeneous. cell-free CFP-Ran/YFP-importin-beta FRET ratio. inhibition, % (no concentration beside the values). 1.1% of 300,000 active;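 active = more than half of the replicate wells show a fall in the fluorescence ratio signal beyond about 16%, limit read from the data, passing the limit was not always enough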;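 also: 0% = DMSO wells and 100% = Ran loaded with GDP instead of GTP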
CaV13 FRET inh = Primary screen for inhibitors of IQ motif and Ca2+-dependent inactivation inhibitor domain binding in CACNA1D, Förster resonance energy transfer in living cells, …; HEK cells, CFP/YFP FRET ICDI-IQ, plate reader, 10 min; percent FRET-ratio fall versus neutral wells; inhibition, % at 12.3 µM; 0.098% of 340,000 active; AID 743397;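 active = mean replicate inhibition of at least 30% and at least 1% of replicates passing that level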;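 also: 0% = median of the neutral control wells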
HDAC3 inh = blocks human histone deacetylase 3; O15379; AID 2718; inhibition, % at 8.3 µM; recombinant HDAC3, fluorogenic peptide/trypsin coupled, fluorescence; 0.15% of 320,000 active; in the data active = inhibition above about 26%, passing the limit was not always enough
Target sequence (O15379 whole entry, looked up): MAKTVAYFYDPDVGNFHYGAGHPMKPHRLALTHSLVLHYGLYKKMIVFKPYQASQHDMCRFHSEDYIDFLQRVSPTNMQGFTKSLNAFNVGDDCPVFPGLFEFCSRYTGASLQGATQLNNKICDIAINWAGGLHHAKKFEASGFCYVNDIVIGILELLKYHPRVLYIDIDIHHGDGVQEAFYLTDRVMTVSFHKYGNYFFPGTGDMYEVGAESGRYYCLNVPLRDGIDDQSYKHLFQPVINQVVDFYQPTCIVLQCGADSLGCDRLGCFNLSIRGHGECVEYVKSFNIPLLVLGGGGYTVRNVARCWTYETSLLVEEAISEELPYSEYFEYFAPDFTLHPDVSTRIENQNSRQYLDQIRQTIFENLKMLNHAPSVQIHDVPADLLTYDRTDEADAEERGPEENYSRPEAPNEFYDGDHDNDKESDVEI
RUNX1 CBFb TR = Runt-CBFb binding inhibition. shares compounds with Runt-CBFb FRET. TR-FRET RUNX1 Runt domain-CBFb binding. inhibition, % at 20 µM. 20% of 480 active. AID 1502; in the data active = inhibition above about 40%
Numbers without * were called inactive; u = inconclusive; x = no result given; + = active, no number; ! = not confirmed by another sample. Compounds with a hit are over-represented: about 1.9% of the library has one in this group of screens.

SMILES	LANA-H2B inh	Runt-CBFb FRET	Runt-SMMHC FRET	RanGTP-Imp inh	CaV13 FRET inh	HDAC3 inh	others
C[N+]1(C)[C@@H]2CC[C@H]1CC(OC(=O)C(CO)c1ccccc1)C2 (stereo not given in full)	37*!	-1	1	5	-5	3
CCOC(=O)Cc1csc(NC(=O)c2c(O)c3ccccc3n(CCC(C)C)c2=O)n1	15*	0	-6	-2	-17	2
CNC(=O)O/N=C/c1nn(C(=O)C(C)(C)C)cc1Br	1	0	-3	-4	-20	0
CN1CCN(c2c(C#N)c(C(F)(F)F)nn2C)CC1	-2	81*	-4	u	-2	2
O=[N+]([O-])c1ccc(Cl)c(Cl)c1Cl	24*	x	x	x	x	-1
CC(C)Oc1cccc(NC(=O)c2cccn(Cc3ccc4c(c3)OC(F)(F)O4)c2=O)c1	0	-4	-7	3	x	34*
CCOP(=O)(Cc1ccccc1)OCC	-1	x	x	5	-6	-6
CN1CCN(C(=O)COc2ccc(S(=O)(=O)Nc3ccc(Cl)cc3)cc2)CC1	x	x	x	x	-4	x
Cc1ccc(S(=O)(=O)NC(CC(=O)N2CCC3(CC2)OCCO3)c2ccco2)cc1 (stereo not given)	1	0	1	21*	-3	-19
N=c1sccn1Cc1ccccc1F	3	x	x	-4	-4	5
COP(=S)(OC)SCN1C(=O)c2ccccc2C1=O	23*	27	41	-2	-4	x
C=CC(=O)NCNC(=O)C=C	10*	x	x	x	x	2
CCC(C)NC(=O)c1c(N)n(CC2CCCO2)c2nc3ccccc3nc12 (stereo not given)	0	12	100*	5	1	-9
CC(=O)Nc1ccc(S(=O)(=O)NC(CC(=O)N2CCC3(CC2)OCCO3)C(C)C)cc1 (stereo not given)	-3	0	0	1	0	1
Cc1cc(OCC(=O)NCc2ccncc2)c2c3c(c(=O)oc2c1)CCC3	16*	x	x	-1	-14	-6
Cc1cc(C(=O)OCC(=O)Nc2ccc(F)cc2F)c(C)n1C1CC1	146*	x	x	x	-3	-2
N=C(N)c1c(O)n(C2CCCCC2)c(=O)n(C2CCCCC2)c1=O	0	-2	-3	1	-6	28*
CCC(C)n1c(O)c(/C=N/NC(=O)c2ccncc2)c(=O)[nH]c1=S (stereo not given)	-2	44	77*	-2	-4	3
COc1c(OP2(=S)OCC(C)(C)CO2)cnn(C2CCCCC2)c1=O	x	x	x	x	-11	x
CN(C)C(=O)Oc1ccc(OC(=O)N(C)C)cc1	1	-2	0	u	x	-1
CCOc1ccc(C(C)=O)cc1Cc1c(O)[nH]c(=S)[nH]c1=O	0	x	x	4	-5	7
CCCCCCn1c(=O)c(C(=O)Nc2nc(CC(=O)OCC)cs2)c(O)c2ccccc21	7	6	-9	0	-16	-4
COCCCn1c(N)c(C(=O)NCc2ccco2)c2nc3ccccc3nc21	-4	60*	81*	58*	0	-14	RUNX1 CBFb TR=34
CC(C)[C@H]1CC2C3CC=C4C[C@@H](O)CC[C@]4(C)C3CC[C@]2(C)[C@H]1O (stereo not given in full)	3	x	x	x	-5	-1
COC(=O)C1=C(c2cccc(C#N)c2)C[C@@H]2CC[C@H]1N2C(=O)N1CCCC1	-1	x	x	x	-5	-2
SMILES	LANA-H2B inh	Runt-CBFb FRET	Runt-SMMHC FRET	RanGTP-Imp inh	CaV13 FRET inh	HDAC3 inh	others
CCn1c(O)c(/C=N/NC(=O)c2ccncc2)c(=O)[nH]c1=S	4	28	82*	5	-1	5
Cc1cc(C(=O)OCC(=O)Nc2ccccc2F)c(C)n1C1CC1	x	x	x	x	-7	x
O=C(N/N=C/c1c(O)n(C2CCCCC2)c(=S)[nH]c1=O)c1ccccc1O	2	x	x	13	-16	2
Nc1ccc2nonc2c1[N+](=O)[O-]	29*	-7	-64	-35	-61	1
Cc1nn(Cc2ccccc2)c(Cl)c1C(=O)OCC(=O)NCC1CCCO1 (stereo not given)	-1	1	-1	3	-6	1
CCC(C)OC(=O)c1c(N)n(Cc2cccs2)c2nc3ccccc3nc12 (stereo not given)	5	53*	94*	12	-8	-7	RUNX1 CBFb TR=29
Nc1c(C(=O)NCCc2ccccc2)c2nc3ccccc3nc2n1CCN1CCOCC1	-4	58*	91*	78*	x	-5	RUNX1 CBFb TR=23
Cc1ccccc1N1C(=O)/C(=C/c2ccco2)C(=O)NC1=S	26*	x	x	2	x	1
COC1=CC2[C@@H]3Cc4ccc(OC)c(O)c4[C@]2(CCN3C)CC1=O (stereo not given in full)	-7	x	x	x	-3	0
O=C(N/N=C/c1c(O)n(Cc2ccc(F)cc2)c(=S)[nH]c1=O)c1ccncc1	6	69*	84*	10	3	1
CC(C)CCNC(=O)c1c(N)n(CC2CCCO2)c2nc3ccccc3nc12 (stereo not given)	2	2	20	93*	-5	-9
O=C1NC(=O)N(c2ccccc2)C(=O)/C1=C\C=C\c1ccccc1	2	37	55*	0	-6	3
CCC1(C)CN(S(=O)(=O)OCC(Cl)(Cl)Cl)C(=O)N1 (stereo not given)	6	x	x	1	-4	7
CCCCn1c(=O)c(C(=O)NCCc2ccccc2)c(O)c2ccccc21	1	x	x	0	-2	-5
COc1ccc(/C=C/C(=O)NC(=S)N2C[C@H]3C[C@H](C2)c2cccc(=O)n2C3)cc1OC	3	x	x	4	x	5
Cc1ccc(-n2c(O)c(C=NCCCn3ccnc3)c(=O)[nH]c2=O)cc1	13*	2	-2	1	-4	-6
CCCOc1ccc(C(C)=O)cc1Cc1c(O)[nH]c(=S)[nH]c1=O	16*	x	x	0	-7	-6
CC(C)(C)OC(=O)c1c(N)n(Cc2ccco2)c2nc3ccccc3nc12	-5	71*	59*	32*	-3	-10
Cc1cc(C(=O)N2CCC3(CC2)OCCO3)cs1	1	0	0	-3	-5	-1
N#C[C@H](O[C@@H]1O[C@H](CO[C@@H]2O[C@H](CO)[C@@H](O)[C@H](O)[C@H]2O)[C@@H](O)[C@H](O)[C@H]1O)c1ccccc1	9	x	x	x	-10	-6
O=[N+]([O-])c1ccc(N2CCCC(C(F)(F)F)C2)c2ccncc12 (stereo not given)	0	x	x	-3	-3	1
O=C(N/N=C/c1c(O)n(CCc2ccccc2)c(=O)[nH]c1=O)c1ccccc1	5	1	3	-3	-1	-6
CC(=O)C1C(=O)NC23CCCCC2C1c1ccccc1O3 (stereo not given)	-17	-2	-1	u	-5	-2
CSCCC(c1nnnn1C(C)(C)C)N1CCC2(CC1)C(=O)NCN2c1ccccc1 (stereo not given)	x	x	x	x	-6	x

Bioassay records: PubChem BioAssay, several laboratories
